Two compounds from ChEMBL document CHEMBL2177098, “Synthesis and evaluation of novel ¹⁸F labeled 2-pyridinylbenzoxazole and 2-pyridinylbenzothiazole derivatives as ligands for positron emission tomography (PET) imaging of β-amyloid plaques” (J Med Chem, 2012) can be followed below.

Structures are written as SMILES.

The assay can be described thus: Displacement of [125I]-IMPY from amyloid beta (1 to 42) fibrils after 2 hrs by gamma-counting analysis. The method in brief: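 Competition binding with aggregated Aβ1-42 fibrils and [125I]IMPY (60000−100000 cpm/100 μL) in 0.05% BSA (1 mL total); inhibitors 10⁻⁴−10^−8.5 M in ethanol. Incubated 37 °C for 2 h, then GF/B vacuum filtration with PBS (0.02 M, pH 7.4) washes and γ counting. Three repeats; IC50 converted to Ki by Cheng−Prusoff.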

Broadly, the Ki is a dissociation constant, usually derived from enzyme kinetics or from competition with a known ligand. Regarding `CN(C)c1ccc(-c2nc3cc(OCCOCCF)ccc3o2)cn1`, the affinity corresponds to a Ki of 7.3 nM.

With `CNc1ccc(-c2nc3ccc(OCCOCCF)cc3s2)cn1`, the Ki stood at 29.7 nM.
